This is an account of results in ChEMBL document CHEMBL1129794, “Synthesis and evaluation of 2-[(5-methylbenz-1-ox-4-azin-6-yl)imino]imidazoline, a potent, peripherally acting alpha 2 adrenoceptor agonist” (J Med Chem, 1996).

For data set [1], the target named is T1, Adrenergic receptor alpha-2 (Homo sapiens, UniProt P08913+P18825+P18089).
T1 sequence (P08913 whole entry): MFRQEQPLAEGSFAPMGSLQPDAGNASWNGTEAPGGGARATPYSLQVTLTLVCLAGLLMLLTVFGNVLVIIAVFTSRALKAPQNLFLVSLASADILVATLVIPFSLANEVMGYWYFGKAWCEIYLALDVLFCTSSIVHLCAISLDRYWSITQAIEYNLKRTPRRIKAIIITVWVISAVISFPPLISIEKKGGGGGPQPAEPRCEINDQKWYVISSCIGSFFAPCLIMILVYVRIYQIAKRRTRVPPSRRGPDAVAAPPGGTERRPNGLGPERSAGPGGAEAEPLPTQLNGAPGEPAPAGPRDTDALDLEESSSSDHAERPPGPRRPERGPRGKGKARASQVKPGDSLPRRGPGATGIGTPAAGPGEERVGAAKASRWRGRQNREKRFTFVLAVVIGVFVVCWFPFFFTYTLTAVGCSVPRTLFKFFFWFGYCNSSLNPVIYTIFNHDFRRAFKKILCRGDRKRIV
T1 sequence (P18825 whole entry): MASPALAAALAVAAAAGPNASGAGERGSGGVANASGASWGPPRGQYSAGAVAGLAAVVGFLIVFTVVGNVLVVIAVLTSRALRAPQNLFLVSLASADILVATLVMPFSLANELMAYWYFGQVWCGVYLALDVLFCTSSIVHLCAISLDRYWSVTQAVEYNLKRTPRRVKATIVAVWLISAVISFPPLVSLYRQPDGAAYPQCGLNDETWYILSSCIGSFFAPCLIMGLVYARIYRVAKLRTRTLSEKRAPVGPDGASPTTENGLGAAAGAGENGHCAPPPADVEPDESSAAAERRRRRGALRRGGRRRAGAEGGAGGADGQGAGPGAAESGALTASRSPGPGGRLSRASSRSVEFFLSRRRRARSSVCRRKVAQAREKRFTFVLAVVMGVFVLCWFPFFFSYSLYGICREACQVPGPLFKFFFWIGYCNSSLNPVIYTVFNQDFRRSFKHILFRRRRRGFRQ
T1 sequence (P18089 whole entry): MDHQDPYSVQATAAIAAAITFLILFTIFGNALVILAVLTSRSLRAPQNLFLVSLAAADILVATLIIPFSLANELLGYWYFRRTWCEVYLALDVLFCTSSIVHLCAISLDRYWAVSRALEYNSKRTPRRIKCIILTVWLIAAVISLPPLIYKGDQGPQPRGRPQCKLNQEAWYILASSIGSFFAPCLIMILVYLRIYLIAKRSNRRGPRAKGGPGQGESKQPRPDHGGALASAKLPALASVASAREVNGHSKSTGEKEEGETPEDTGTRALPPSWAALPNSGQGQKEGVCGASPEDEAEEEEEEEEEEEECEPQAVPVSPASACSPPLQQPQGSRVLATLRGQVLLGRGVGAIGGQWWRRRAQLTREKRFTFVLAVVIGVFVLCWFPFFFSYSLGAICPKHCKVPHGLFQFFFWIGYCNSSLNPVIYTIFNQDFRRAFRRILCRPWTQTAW
The experiment in a line: Compound was tested for concentration that produced 50% contractile response relative to maximum response to norepinephrine for Alpha-2 adrenergic receptor in rabbit vas deferens. Type of data set: functional, tissue-based, Oryctolagus cuniculus. Conditions: target entry is the homologue from another species.

A short description of data set [2]: pKa value determined in the presence of the partition solvent for guanidine subunit. Type of data set: physicochemical. The essentials:
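Potentiometric titration: compound dissolved, solution titrated to predetermined final pH; pKa measured in water and again with octanol or dodecane added before titration; log P derived from shift between aqueous pKa and pKa in presence of partition solvent.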

Data set [3] concerns the target T2, Adrenergic receptor alpha-1 (Homo sapiens, UniProt P35348+P25100+P35368).
T2 sequence (P35348 whole entry): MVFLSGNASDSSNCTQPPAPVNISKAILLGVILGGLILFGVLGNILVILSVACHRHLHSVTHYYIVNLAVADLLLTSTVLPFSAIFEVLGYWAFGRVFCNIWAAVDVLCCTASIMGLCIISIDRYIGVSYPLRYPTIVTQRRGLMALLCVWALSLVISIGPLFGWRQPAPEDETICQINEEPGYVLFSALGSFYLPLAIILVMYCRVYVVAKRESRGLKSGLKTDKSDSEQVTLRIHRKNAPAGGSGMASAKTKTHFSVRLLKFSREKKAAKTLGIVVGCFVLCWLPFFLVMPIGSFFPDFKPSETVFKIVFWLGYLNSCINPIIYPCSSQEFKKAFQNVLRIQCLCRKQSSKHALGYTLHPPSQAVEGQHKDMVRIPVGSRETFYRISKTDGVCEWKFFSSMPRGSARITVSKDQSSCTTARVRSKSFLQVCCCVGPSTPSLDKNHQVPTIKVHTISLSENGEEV
T2 sequence (P25100 whole entry): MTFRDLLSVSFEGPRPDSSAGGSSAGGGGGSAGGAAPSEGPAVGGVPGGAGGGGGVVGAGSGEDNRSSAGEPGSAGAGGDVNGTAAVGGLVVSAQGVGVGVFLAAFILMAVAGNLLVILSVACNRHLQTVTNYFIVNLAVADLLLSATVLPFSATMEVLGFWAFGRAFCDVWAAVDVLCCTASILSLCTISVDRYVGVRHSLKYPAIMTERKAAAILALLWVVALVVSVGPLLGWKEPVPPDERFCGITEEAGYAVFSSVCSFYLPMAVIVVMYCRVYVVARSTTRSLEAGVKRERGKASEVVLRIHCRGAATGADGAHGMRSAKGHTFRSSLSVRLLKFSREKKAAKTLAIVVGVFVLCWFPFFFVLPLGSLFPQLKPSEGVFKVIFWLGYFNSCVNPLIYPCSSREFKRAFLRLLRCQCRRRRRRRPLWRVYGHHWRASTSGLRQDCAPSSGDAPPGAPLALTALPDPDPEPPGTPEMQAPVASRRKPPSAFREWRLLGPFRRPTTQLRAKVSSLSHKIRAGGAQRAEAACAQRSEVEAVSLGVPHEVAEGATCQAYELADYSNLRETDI
T2 sequence (P35368 whole entry): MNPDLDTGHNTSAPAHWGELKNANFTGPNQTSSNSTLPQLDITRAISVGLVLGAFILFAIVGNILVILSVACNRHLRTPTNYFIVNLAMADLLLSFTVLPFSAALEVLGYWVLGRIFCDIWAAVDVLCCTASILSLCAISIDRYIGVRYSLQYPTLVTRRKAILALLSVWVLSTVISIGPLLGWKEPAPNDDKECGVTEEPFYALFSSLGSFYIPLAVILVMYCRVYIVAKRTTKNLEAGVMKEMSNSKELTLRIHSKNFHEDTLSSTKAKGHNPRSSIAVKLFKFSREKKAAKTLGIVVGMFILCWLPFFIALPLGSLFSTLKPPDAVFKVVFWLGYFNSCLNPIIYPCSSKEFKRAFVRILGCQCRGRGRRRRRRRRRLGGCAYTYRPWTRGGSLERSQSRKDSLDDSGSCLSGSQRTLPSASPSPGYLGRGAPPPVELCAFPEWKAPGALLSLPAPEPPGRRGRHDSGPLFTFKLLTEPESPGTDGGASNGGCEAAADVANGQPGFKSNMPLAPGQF
Nature of the data set: Compound was tested for binding affinity based on dissociation constant of Alpha-1 adrenergic receptor. Type of data set: protein assay.

Data set [4] concerns the target T3, Alpha-2B adrenergic receptor (Rattus norvegicus, UniProt P19328).
T3 sequence (P19328 whole entry): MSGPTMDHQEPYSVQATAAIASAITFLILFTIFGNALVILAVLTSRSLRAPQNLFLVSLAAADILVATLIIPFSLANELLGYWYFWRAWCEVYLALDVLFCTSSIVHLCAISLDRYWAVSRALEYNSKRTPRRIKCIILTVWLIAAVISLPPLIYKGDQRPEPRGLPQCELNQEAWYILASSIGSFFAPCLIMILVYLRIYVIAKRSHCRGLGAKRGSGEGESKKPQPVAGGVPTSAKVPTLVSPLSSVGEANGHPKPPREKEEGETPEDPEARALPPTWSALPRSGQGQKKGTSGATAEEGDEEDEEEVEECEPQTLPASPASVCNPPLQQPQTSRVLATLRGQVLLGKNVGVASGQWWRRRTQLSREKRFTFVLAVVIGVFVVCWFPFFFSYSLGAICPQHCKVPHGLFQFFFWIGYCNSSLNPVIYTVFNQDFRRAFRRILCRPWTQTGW
The experiment in a line: Compound was tested in vitro for binding affinity against Alpha-2B adrenergic receptor from cloned rat RNG receptor transfected into Chinese hamster ovary (CHO) cells. Type of data set: cell-based. The method in brief:
(§1)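 Membrane binding using cloned receptors expressed in transfected CHO cells: alpha-2A human C-10, alpha-2B rat RNG, alpha-2C human C-2.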

Data set [5] addresses T4, Alpha-2A adrenergic receptor (Homo sapiens, UniProt P08913).
T4 sequence (P08913 whole entry): T1 sequence (P08913 whole entry)
The experiment in a line: Compound was tested in vitro for binding affinity against Alpha-2A adrenergic receptor from cloned human C-10 receptor transfected into Chinese hamster ovary (CHO) cells. It is filed as cell-based. The method in brief: as §1

Data set [6] concerns the target T5, Alpha-2C adrenergic receptor (Homo sapiens, UniProt P18825).
T5 sequence (P18825 whole entry): T1 sequence (P18825 whole entry)
Nature of the data set: Compound was tested in vitro for binding affinity against Alpha-2C adrenergic receptor from cloned human C-2 receptor transfected into Chinese hamster ovary (CHO) cells. It is filed as cell-based. The essentials: as §1

Turning to `Cc1c(NC2=NCCN2)ccc2c1NCCO2`, in data set [1], the EC50 is 1.2 nM. Also, in data set [2], the pKa came out at 11.1. Moreover, in data set [3], the affinity, expressed as Ki, was 470 nM.
In the case of `Cc1c(NC2=NCCN2)ccc2nccnc12`, the half-maximal effective concentration (EC50) in data set [1] is 0.26 nM. Besides, the values for the inhibition constant Ki in data set [4], in data set [5] and in data set [6] were 17 nM, 2 nM and 27 nM, respectively. Besides, in data set [2], the pKa came out at 9.4.
In data set [1], `Cc1c(NC2=NCCN2)ccc2c1NCCN2` displayed an EC50 of 3.5 nM. Moreover, the pKa in data set [2] was 11.3. In data set [6], the Ki was 120 nM.
As for `Nc1cc(Cl)c(N=C2NCCN2)c(Cl)c1` [APRACLONIDINE], the Ki in data set [3] worked out at 180 nM; in data set [6], 30 nM.

What is called EC50 is the concentration needed to bring the measured effect to its halfway point. A high value points to a less potent agent. A word on the pKa: it is the negative logarithm of the acid dissociation constant. A word on the Ki: it is a measure of affinity in units of concentration, obtained from inhibition or displacement. Higher therefore signals lower affinity.
